Assay [1] has as its target T1, Neuronal acetylcholine receptor; alpha4/beta2 (Rattus norvegicus, UniProt P09483+P12390). Description: Displacement of [3H]epibatidine from rat alpha4beta2 nAChR transfected in HEK293 cells after 2 hrs by beta-plate counting analysis. It is filed as cell-based. In outline:
(§1)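 Cell lines KXα3β4R2 and KXα4β2R2 (rat receptors) were used. Membranes were prepared by homogenizing cells in 50 mM Tris pH 7.4 and centrifuging twice at 20000g. They were incubated 2 h at room temperature with 0.3 nM [3H]epibatidine plus test sample, then filtered on PEI-soaked glass fiber and counted. Nonspecific binding was defined by 1 µM AT-1001 or 0.1 µM epibatidine. Ki was obtained by Cheng–Prusoff; runs were in triplicate, at least twice.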

In assay [2] the target is Neuronal acetylcholine receptor; alpha3/beta4 (Rattus norvegicus, UniProt P04757+P12392). Description: Displacement of [3H]epibatidine from rat alpha3beta4 nAChR transfected in HEK293 cells after 2 hrs by beta-plate counting analysis. The format is cell-based. In outline: as §1
Sequence of Neuronal acetylcholine receptor; alpha3/beta4 (P04757 whole entry): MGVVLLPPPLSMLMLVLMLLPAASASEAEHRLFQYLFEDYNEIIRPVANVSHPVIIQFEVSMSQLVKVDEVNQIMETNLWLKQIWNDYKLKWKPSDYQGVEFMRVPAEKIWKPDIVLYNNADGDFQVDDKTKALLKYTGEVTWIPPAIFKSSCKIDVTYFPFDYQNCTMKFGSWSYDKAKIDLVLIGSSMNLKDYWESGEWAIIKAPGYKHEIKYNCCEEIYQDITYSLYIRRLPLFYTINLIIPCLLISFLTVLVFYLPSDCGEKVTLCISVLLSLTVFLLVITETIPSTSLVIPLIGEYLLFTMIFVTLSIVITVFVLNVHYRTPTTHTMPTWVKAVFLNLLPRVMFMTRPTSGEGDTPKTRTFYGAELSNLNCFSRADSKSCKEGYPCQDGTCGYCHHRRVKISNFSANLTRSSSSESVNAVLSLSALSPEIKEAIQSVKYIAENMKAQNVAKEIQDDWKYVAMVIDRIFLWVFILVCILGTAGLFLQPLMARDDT
Sequence of Neuronal acetylcholine receptor; alpha3/beta4 (P12392 whole entry): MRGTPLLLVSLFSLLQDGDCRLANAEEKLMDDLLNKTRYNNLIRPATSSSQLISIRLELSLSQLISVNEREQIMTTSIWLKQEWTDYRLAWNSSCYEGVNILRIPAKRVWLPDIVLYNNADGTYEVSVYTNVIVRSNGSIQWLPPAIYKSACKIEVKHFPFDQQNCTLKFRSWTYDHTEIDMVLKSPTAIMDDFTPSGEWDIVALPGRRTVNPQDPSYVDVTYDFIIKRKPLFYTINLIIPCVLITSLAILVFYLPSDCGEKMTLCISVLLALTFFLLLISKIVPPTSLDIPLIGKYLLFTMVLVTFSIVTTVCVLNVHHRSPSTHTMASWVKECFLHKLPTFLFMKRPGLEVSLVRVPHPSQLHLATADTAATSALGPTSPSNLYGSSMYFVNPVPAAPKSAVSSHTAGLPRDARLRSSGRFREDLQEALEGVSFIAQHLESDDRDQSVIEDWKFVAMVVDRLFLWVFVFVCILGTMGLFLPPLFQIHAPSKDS
For the next assay, the species on record is Rattus norvegicus. Description: Selectivity ratio of Ki for rat alpha3beta4 nAChR to Ki for rat alpha4beta2 nAChR. In a few lines:
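Selectivity was calculated from [3H]epibatidine-binding Ki values as (Ki α3β4 − Ki α4β2)/Ki α4β2.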

The next assay deals with HEK293. Description: Selectivity ratio for rat alpha3beta4 nAChR transfected in HEK293 cells to rat alpha4beta2 nAChR transfected in HEK293 cells. The format is cell-based.
Assay [3] addresses T1, Neuronal acetylcholine receptor; alpha4/beta2. Description: Antagonist activity at rat alpha4beta2 nAChR transfected in HEK293 cells after 10 mins by fluorescence assay in presence of nicotine. It is filed as cell-based. In a few lines: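 Transfected HEK cells were seeded at 4000/well the day before and loaded with blue membrane-potential dye in HBSS/20 mM HEPES pH 7.4 at 37 °C for 20 min. […] Fluorescence (ex 530, em 550–580) was recorded every 3 s for 120 s on a FlexStation.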

T1 sequence (P09483 whole entry): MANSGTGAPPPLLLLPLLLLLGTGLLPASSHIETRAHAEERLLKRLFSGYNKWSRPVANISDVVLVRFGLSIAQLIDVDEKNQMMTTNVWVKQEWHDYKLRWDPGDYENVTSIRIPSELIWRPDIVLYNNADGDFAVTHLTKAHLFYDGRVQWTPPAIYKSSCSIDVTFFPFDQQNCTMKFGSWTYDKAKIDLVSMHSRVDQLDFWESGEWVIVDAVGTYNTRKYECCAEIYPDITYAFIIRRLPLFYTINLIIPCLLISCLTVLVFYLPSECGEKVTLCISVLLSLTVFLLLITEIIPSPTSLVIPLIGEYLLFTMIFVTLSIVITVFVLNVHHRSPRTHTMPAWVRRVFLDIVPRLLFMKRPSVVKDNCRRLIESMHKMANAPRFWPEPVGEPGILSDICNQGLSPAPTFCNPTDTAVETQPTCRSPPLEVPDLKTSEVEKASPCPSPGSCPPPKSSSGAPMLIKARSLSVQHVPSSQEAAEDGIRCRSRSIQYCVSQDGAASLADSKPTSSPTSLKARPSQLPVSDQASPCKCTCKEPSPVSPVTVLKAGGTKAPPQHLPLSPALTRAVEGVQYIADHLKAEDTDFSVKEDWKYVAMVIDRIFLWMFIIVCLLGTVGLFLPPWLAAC
T1 sequence (P12390 whole entry): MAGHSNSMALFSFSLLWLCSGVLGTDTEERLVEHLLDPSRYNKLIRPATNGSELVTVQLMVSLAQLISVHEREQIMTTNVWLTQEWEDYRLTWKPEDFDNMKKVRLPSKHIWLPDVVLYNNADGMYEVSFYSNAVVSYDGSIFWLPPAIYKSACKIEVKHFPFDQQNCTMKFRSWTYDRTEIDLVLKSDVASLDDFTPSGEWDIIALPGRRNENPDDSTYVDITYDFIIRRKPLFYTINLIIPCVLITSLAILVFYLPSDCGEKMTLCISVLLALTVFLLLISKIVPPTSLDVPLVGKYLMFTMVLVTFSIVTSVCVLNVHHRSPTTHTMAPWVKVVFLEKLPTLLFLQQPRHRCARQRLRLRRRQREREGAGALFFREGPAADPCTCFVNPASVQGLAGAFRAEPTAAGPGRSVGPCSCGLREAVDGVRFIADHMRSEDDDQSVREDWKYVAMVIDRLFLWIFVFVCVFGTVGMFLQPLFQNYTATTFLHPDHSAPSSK

As usually defined, the Ki is the dissociation constant of the complex between target and ligand, obtained from inhibition or displacement. Higher therefore signals a looser hold on the target. Turning to `CC(C)CCCN1C(N)=NC[C@@H]1CCCCN1C[C@@H](CC2CCCCC2)N(CCc2cccc(Br)c2)C1=N`, the inhibitory constant (Ki) in assay [1] was determined as 3.3 µM; in assay [2], 37.3 µM.

For `CC(C)(C)C1CCC(CN2CCN(CCCC[C@H]3CNC(=N)N3CCc3cccnc3)C2=N)CC1` (stereo partly drawn), the Ratio Ki in the assay listed under Rattus norvegicus came out at 64.

As for `CC(C)CCCN1C(=N)NC[C@@H]1CCCCN1C[C@@H](Cc2ccccc2)N(CCc2cccc(Br)c2)C1=N`, in the assay with HEK293, the Selectivity ratio came out at 17.5. Moreover, the Ki in assay [1] is 2.6 µM; in assay [2] it was 47.8 µM.

Consider `N=C1N(CCCC[C@H]2CN=C(N)N2CCc2ccc(Cl)c(Cl)c2)C[C@@H](Cc2ccc3ccccc3c2)N1CCc1ccc(Cl)c(Cl)c1`, for which the inhibitory constant (Ki) amounted to 47.5 µM in assay [1] and 347 µM in assay [2].

For `N=C1NC[C@H](CCCCN2C[C@@H](Cc3ccc4ccccc4c3)N(CCc3cccc(Br)c3)C2=N)N1CCc1ccc(Cl)c(Cl)c1`, in the assay with HEK293, the Selectivity ratio came to 0.6.

Consider `CCCCCCCN1C(=N)NC[C@@H]1CCCCN1C[C@@H](Cc2ccccc2)N(CC2CCC(C(C)(C)C)CC2)C1=N` (stereo partly drawn), for which the Selectivity ratio in the assay with HEK293 turned out to be 19.3.

A word on the IC50: it is the concentration at which inhibition is half-maximal. With `CC(C)(C)C1CCC(CN2C(=N)N(CCCC[C@@H]3CNC(=N)N3CCc3cccnc3)C[C@H]2Cc2ccccc2)CC1` (stereo partly drawn), the Ki in assay [1] was 0.307 µM; in assay [2], 63.3 µM. The Ratio Ki in the assay listed under Rattus norvegicus was found to be 206. Moreover, in assay [3], the IC50 is 3.02 µM.

`CC(C)CCCN1C(=N)NC[C@@H]1CCCCN1C[C@@H](CC2CCCCC2)N(CC2CCC(C(C)(C)C)CC2)C1=N` (stereo partly drawn): in the assay with HEK293, the Selectivity ratio came out at 21.2.

Turning to `CC(C)(C)C1CCC(CN2C(=N)N(CCCC[C@@H]3CNC(=N)N3CCc3cccnc3)C[C@H]2CC2CCCCC2)CC1` (stereo partly drawn), the values for the inhibition constant Ki in assay [1] and in assay [2] were 0.257 µM and 33.4 µM, respectively. For the same compound, in the assay listed under Rattus norvegicus, the Ratio Ki is 130. Further, the IC50 in assay [3] is 1.69 µM.

For the compound `CC(C)CCCN1C(=N)NC[C@@H]1CCCCN1C[C@@H](CC2CCCCC2)N(CCc2cccc(Br)c2)C1=N`, the Selectivity ratio in the assay on HEK293 was found to be 10.2.

On to `N=C1NC[C@H](CCCCN2C[C@@H](Cc3ccc4ccccc4c3)N(CCc3ccc(Cl)c(Cl)c3)C2=N)N1CCc1ccc(Cl)c(Cl)c1`, for which the Selectivity ratio with HEK293 was 6.3.

For `N=C1NC[C@H](CCCCN2C[C@H](Cc3ccc4ccccc4c3)N(CCc3cccc(Br)c3)C2=N)N1CCc1ccc(Cl)c(Cl)c1`, the Selectivity ratio in the assay with HEK293 was determined as 0.8.

As for `CC(C)(C)C1CCC(CN2C(=N)N(CCCC[C@H]3CN=C(N)N3CCc3cccc(F)c3)C[C@H]2CC2CCCCC2)CC1` (stereo partly drawn), the values for the Ki in assay [1] and in assay [2] were 3.73 µM and 88.9 µM, respectively. Besides, the IC50 in assay [3] came to 5.32 µM.

For `N=C1NC[C@H](CCCCN2C[C@@H](Cc3ccc4ccccc4c3)N(CCc3ccc(Br)cc3)C2=N)N1CCc1ccc(Cl)c(Cl)c1`, the Selectivity ratio in the assay on HEK293 is 0.6.

Take `CC(C)(C)C1CCC(CN2C(=N)N(CCCC[C@H]3CNC(=N)N3CCc3cccnc3)C[C@H]2CC2CCCCC2)CC1` (stereo partly drawn): the Ratio Ki in the assay listed under Rattus norvegicus came to 176.

Regarding `CO[C@H]1CC=C2CCN3CCC4=C(CC(=O)OC4)[C@]23C1`, the Ki was 0.485 µM in assay [1] and > 10 µM in assay [2]. For the same compound, in assay [3], the IC50 came out at 0.624 µM.

Consider `N=C1N(CCCC[C@H]2CN=C(N)N2CCc2ccc(Cl)c(Cl)c2)C[C@H](Cc2ccc3ccccc3c2)N1CCc1cccc(Br)c1`, for which the Ki was 43.4 µM in assay [1] and 76 µM in assay [2].

As for `CC(C)CCCN1C(=N)NC[C@@H]1CCCCN1C[C@@H](Cc2ccccc2)N(CC2CCC(C(C)(C)C)CC2)C1=N` (stereo partly drawn), in the assay with HEK293, the Selectivity ratio came to 28.5.

With `N=C1N(CCCC[C@H]2CN=C(N)N2CCc2ccc(Cl)c(Cl)c2)C[C@H](Cc2ccc3ccccc3c2)N1CCc1ccc(Cl)c(Cl)c1`, the inhibitory constant (Ki) in assay [1] was determined as 183 µM; in assay [2] it was 100 µM.

Regarding `CC(C)(C)C1CCC(CN2C(=N)N(CCCC[C@H]3CNC(=N)N3CCc3cccnc3)C[C@@H]2CC2CCCCC2)CC1` (stereo partly drawn), the Ratio Ki in the assay listed under Rattus norvegicus stood at 128.

For `CC(C)(C)C1CCC(CN2C(=N)N(CCCC[C@H]3CN=C(N)N3CCc3cccnc3)C[C@H]2CC2CCCCC2)CC1` (stereo partly drawn), the values for the inhibitory constant (Ki) in assay [1] and in assay [2] were 0.34 µM and 59.7 µM, respectively. In addition, the concentration for half-maximal inhibition (IC50) in assay [3] was 2.83 µM.

Take `N=C1N(CCCC[C@H]2CN=C(N)N2CCc2ccc(Cl)c(Cl)c2)C[C@@H](Cc2ccc3ccccc3c2)N1CCc1cccc(Br)c1`: the figures for the inhibitory constant (Ki) in assay [1] and in assay [2] were 1.9 µM and 3 µM, respectively.

With `CCCCCCCN1C(N)=NC[C@@H]1CCCCN1C[C@@H](Cc2ccccc2)N(CC2CCC(C(C)(C)C)CC2)C1=N` (stereo partly drawn), the Ki turned out to be 2.7 µM in assay [1] and 54.4 µM in assay [2].

Consider `CC(C)CCCN1C(N)=NC[C@@H]1CCCCN1C[C@@H](CC2CCCCC2)N(CC2CCC(C(C)(C)C)CC2)C1=N` (stereo partly drawn), for which the Ki in assay [1] came out at 3.5 µM; in assay [2], 78.4 µM.

Take `N=C1N(CCCC[C@H]2CN=C(N)N2CCc2ccc(Cl)c(Cl)c2)C[C@@H](Cc2ccc3ccccc3c2)N1CCc1ccc(Br)cc1`: the inhibitory constant (Ki) was found to be 2.5 µM in assay [1] and 4 µM in assay [2].

Consider `N=C1NC[C@H](CCCCN2C[C@H](Cc3ccc4ccccc4c3)N(CCc3ccc(Br)cc3)C2=N)N1CCc1ccc(Cl)c(Cl)c1`, for which the Selectivity ratio in the assay on HEK293 was -0.1.

Turning to `CC(C)(C)C1CCC(CN2CCN(CCCC[C@@H]3CNC(=N)N3CCc3cccnc3)C2=N)CC1` (stereo partly drawn), the inhibition constant Ki in assay [1] was found to be 2.22 µM; in assay [2], 51.9 µM. Moreover, in the assay filed under Rattus norvegicus, the Ratio Ki worked out at 23. Further, in assay [3], the half-maximal inhibitory concentration (IC50) was found to be 2.95 µM.

Regarding `N=C1N(CCCC[C@H]2CN=C(N)N2CCc2cccc(F)c2)C[C@@H](CC2CCCCC2)N1CCc1cccc(Br)c1`, the inhibition constant Ki in assay [1] stood at 3.5 µM; in assay [2], 20.1 µM.

Take `N=C1N(CCCC[C@H]2CN=C(N)N2CCc2cccc(F)c2)C[C@@H](Cc2ccccc2)N1CCc1cccc(Br)c1`: the values for the inhibition constant Ki in assay [1] and in assay [2] were 1.8 µM and 20.4 µM, respectively.

With `CC(C)(C)C1CCC(CN2C(=N)N(CCCC[C@H]3CNC(=N)N3CCc3cccnc3)C[C@@H]2Cc2ccccc2)CC1` (stereo partly drawn), the Ratio Ki in the assay listed under Rattus norvegicus was determined as 74.

`CCCCCCCN1C(N)=NC[C@@H]1CCCCN1C[C@@H](CC2CCCCC2)N(CCc2cccc(Br)c2)C1=N`: the Ki in assay [1] amounted to 2.8 µM; in assay [2], 23.4 µM.

Take `N=C1N(CCCC[C@H]2CN=C(N)N2CCc2ccc(Cl)c(Cl)c2)C[C@H](Cc2ccc3ccccc3c2)N1CCc1ccc(Br)cc1`: the Ki in assay [1] came to 3.1 µM; in assay [2] it was 2.7 µM.

On to `CCCCCCCN1C(=N)NC[C@@H]1CCCCN1C[C@@H](CC2CCCCC2)N(CCc2cccc(Br)c2)C1=N`, for which the Selectivity ratio with HEK293 came out at 7.2.

For `CC(C)(C)C1CCC(CN2C(=N)N(CCCC[C@H]3CNC(=N)N3CCc3cccc(F)c3)C[C@H]2Cc2ccccc2)CC1` (stereo partly drawn), the Selectivity ratio in the assay on HEK293 turned out to be 19. The values for the Ki in assay [1] and in assay [2] were 1.59 µM and 61.7 µM, respectively. Besides, the Ratio Ki in the assay filed under Rattus norvegicus was 39. Moreover, the IC50 in assay [3] was determined as 26.3 µM.

As for `N=C1NC[C@H](CCCCN2C[C@@H](Cc3ccccc3)N(CCc3cccc(Br)c3)C2=N)N1CCc1cccc(F)c1`, the Selectivity ratio in the assay with HEK293 is 10.1.

Consider `CCCCCCCN1C(=N)NC[C@@H]1CCCCN1C[C@@H](CC2CCCCC2)N(CC2CCC(C(C)(C)C)CC2)C1=N` (stereo partly drawn), for which the Selectivity ratio with HEK293 was determined as 13.2.

As to `CC(C)(C)C1CCC(CN2C(=N)N(CCCC[C@H]3CN=C(N)N3CCc3cccnc3)C[C@@H]2Cc2ccccc2)CC1` (stereo partly drawn), the values for the inhibition constant (Ki) in assay [1] and in assay [2] were 0.323 µM and 23.8 µM, respectively. Further, the IC50 in assay [3] worked out at 1.47 µM.

For the compound `CCCCCCCN1C(=N)NC[C@@H]1CCCCN1C[C@@H](Cc2ccccc2)N(CCc2cccc(Br)c2)C1=N`, the Selectivity ratio with HEK293 came to 4.8. Moreover, the Ki in assay [1] was 2.5 µM; in assay [2] it was 14.4 µM.

Take `CCCCCCCN1C(N)=NC[C@@H]1CCCCN1C[C@@H](CC2CCCCC2)N(CC2CCC(C(C)(C)C)CC2)C1=N` (stereo partly drawn): the inhibitory constant (Ki) worked out at 3.9 µM in assay [1] and 55.1 µM in assay [2].

For the compound `N=C1NC[C@H](CCCCN2C[C@@H](CC3CCCCC3)N(CCc3cccc(Br)c3)C2=N)N1CCc1cccc(F)c1`, in the assay on HEK293, the Selectivity ratio stood at 4.8.

In the case of `CC(C)(C)C1CCC(CN2CCN(CCCC[C@H]3CN=C(N)N3CCc3cccnc3)C2=N)CC1` (stereo partly drawn), the inhibition constant (Ki) amounted to 0.433 µM in assay [1] and 27.6 µM in assay [2]. In addition, in assay [3], the IC50 came out at 2.82 µM.

Take `CC(C)(C)C1CCC(CN2C(=N)N(CCCC[C@H]3CNC(=N)N3CCc3cccc(F)c3)C[C@H]2CC2CCCCC2)CC1` (stereo partly drawn): the Selectivity ratio in the assay with HEK293 worked out at 25.9. Also, the Ratio Ki in the assay listed under Rattus norvegicus came to 24.

Regarding `CC(C)CCCN1C(N)=NC[C@@H]1CCCCN1C[C@@H](Cc2ccccc2)N(CC2CCC(C(C)(C)C)CC2)C1=N` (stereo partly drawn), the values for the Ki in assay [1] and in assay [2] were 2.3 µM and 68.4 µM, respectively.

For the compound `CC(C)(C)C1CCC(CN2C(=N)N(CCCC[C@H]3CN=C(N)N3CCc3cccnc3)C[C@@H]2CC2CCCCC2)CC1` (stereo partly drawn), the Ki was found to be 0.611 µM in assay [1] and 78.1 µM in assay [2]. The half-inhibitory concentration (IC50) in assay [3] is 3.4 µM.

These data come from ChEMBL document CHEMBL3108759, “Scaffold ranking and positional scanning utilized in the discovery of nAChR-selective compounds suitable for optimization studies” (J Med Chem, 2013).
